Measurements: ChEMBL document CHEMBL1122650, “Synthesis and central nervous system properties of 2-[(alkoxycarbonyl)amino]-4(5)-phenyl-2-imidazolines” (J Med Chem, 1984)
Active and inactive are the calls of the source. The calls are words filed in the database; no cut-off is given here.

Columns and labels:
[1] = HPLC capacity factor (k'); type: ADME
Mus musculus [2] = organism: Mus musculus; test: Inhibition of radioactive NE [3H]norepinephrine uptake into mouse heart; type: functional
How it was run: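 Mice dosed ip (aqueous solution) before iv [3H]NE; hearts removed 3 h after label, washed, weighed, dissolved in Protosol and counted as dpm per mg tissue. Dose-response from linear regression.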

Mus musculus [3] = organism: Mus musculus; test: Mouse behavior activity was determined;D= Depressant; type: functional, organism-based
How it was run: (§1)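 Male Simonsen (ICR) fBR mice, 18-24 g, groups of three, given 3, 10, 30, 100, 300 or 1000 mg/kg ip as aqueous solution and observed for behavioral profile; deaths followed up to 7 days.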

Mus musculus [4] = organism: Mus musculus; test: Compound was evaluated for maximal electroshock antagonism (MES) against mice; type: functional
How it was run: (§2)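 Male HLa (ICR) BR mice, groups of eight to ten, dosed ip (aqueous solution) 15 min before transcorneal electroshock (50 mA, 0.2 s). End point: abolition of tonic hind-limb extension; quantal ED50 by Litchfield-Wilcoxon.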

Mus musculus [5] = test: Reserpine hypothermia antagonism in mouse administered perorally with 5 mg/kg of reserpine 2 hour prior to test compound administration; type: functional; details: route oral
Mus musculus [6] = organism: Mus musculus; test: Righting ability was determined in mice […] rapid rolling (aroused); type: functional
How it was run: (§3)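 Male Simonsen (ICR) fBR mice, 18-24 g, groups of ten, dosed with aqueous compound. Righting ability checked before (unaroused) and after (aroused) rapid rolling in the hand; ED50 by Litchfield-Wilcoxon method.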

Mus musculus [7] = organism: Mus musculus; test: Righting ability was determined in mice before rapid rolling (unaroused); type: functional; how it was run: as §3
Rattus norvegicus [8] = organism: Rattus norvegicus; test: Inhibition of the 5-HT [14C]5-HT uptake by rat brain slices In vitro; type: functional
How it was run: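 Rat cerebral cortex slices, 5 mg tissue per mL Krebs-Henseleit buffer, incubated at 37 °C with [3H]NE or [14C]5-HT; blanks at 4 °C, undosed controls. Stopped after 20 min by filtration; slice radioactivity counted; IC50 from linear regression of uptake inhibition.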

Rattus norvegicus [9] = organism: Rattus norvegicus; test: Inhibition of the NE [3H]Norepinephrine uptake by rat brain slices In vitro; type: functional
Mus musculus [10] = organism: Mus musculus; test: Evaluated for antagonism of reserpine induced hypothermia; type: functional
How it was run: (§4)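 Male HLa (ICR) BR mice, 18-24 g, in groups of eight; reserpine 5 mg/kg ip given 2 h before oral test compound as aqueous solution. Rectal temperature taken hourly; 1-4-h hypothermia assessed by analysis of variance.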

[11] = Lethal dose in mouse, in groups of ten; type: toxicity, organism-based; details: in vivo
Mus musculus [12] = organism: Mus musculus; test: Righting ability was determined in mice after rapid rolling (aroused); type: functional; how it was run: as §3
Mus musculus [13] = organism: Mus musculus; test: Evaluated for antagonism of reserpine induced hypothermia;I= Inactive; type: functional, organism-based; how it was run: as §4
Mus musculus [14] = organism: Mus musculus; test: Compound was evaluated for maximal electroshock antagonism (MES) against mice; Inactive; type: functional, organism-based; how it was run: as §2
Mus musculus [15] = organism: Mus musculus; test: Mouse behavior activity was determined; Dwk=Depressant Weak; type: functional, organism-based; how it was run: as §1
Mus musculus [16] = organism: Mus musculus; test: Mouse behavior activity was determined; S-D=Stimulant-Depressant; type: functional, organism-based; how it was run: as §1
Mus musculus [17] = organism: Mus musculus; test: Mouse behavior activity was determined; Dwk= Depressant Weak; type: functional, organism-based; how it was run: as §1
Mus musculus [18] = organism: Mus musculus; test: Mouse behavior activity was determined; Dwk= Depressant Weak.; type: functional, organism-based; how it was run: as §1

SMILES	Log k' [1]	Mouse behavior activity (Mus musculus [3])	ED50 (Mus musculus [4]) [mg/kg]	HYPO (Mus musculus [10]) [mg/kg]	LD50 [11] [mg/kg]	HYPO (Mus musculus [13])	ED50 (Mus musculus [14])	further results
CCOC(=O)NC1=NC(c2ccccc2Cl)CN1C (configuration not stated)	0.82	Depressant	28	<0.5	200			ED50 (Mus musculus [2]): 34 mg/kg; Reserpine hypothermia (Mus musculus [5]): 0.15 mg/kg; Loss of righting reflex (Mus musculus [6]): 64 mg/kg; Loss of righting reflex (Mus musculus [7]): 30 mg/kg; IC50 (Rattus norvegicus [8]): 150 µM; IC50 (Rattus norvegicus [9]): 30 µM
COC(=O)NC1=NC(c2ccccc2F)CN1 (configuration not stated)		Depressant	54	<0.5	255			Loss of righting reflex (Mus musculus [12]): 234 mg/kg; Loss of righting reflex (Mus musculus [7]): 210 mg/kg
COC(=O)NC1=NC(c2ccc3c(c2)OCO3)CN1 (configuration not stated)	-0.14				200	inactive	inactive	
COC(=O)NC1=NC(c2cc(C)ccc2C)CN1 (configuration not stated)	0.58		~100		700	inactive		Mouse behavior activity (Mus musculus [15]): Depressant - weak
COC(=O)NC1=NC(c2cccc(OC)c2)CN1C (configuration not stated)	0.18	Depressant	128	>20	250			Loss of righting reflex (Mus musculus [6]): 144 mg/kg; Loss of righting reflex (Mus musculus [7]): 100 mg/kg
CN(C)CCCN1c2ccccc2CCc2ccccc21 [IMIPRAMINE]			15	<0.5				ED50 (Mus musculus [2]): 6.7 mg/kg; Reserpine hypothermia (Mus musculus [5]): 0.63 mg/kg; IC50 (Rattus norvegicus [8]): 5.3 µM; IC50 (Rattus norvegicus [9]): 3.8 µM; Mouse behavior activity (Mus musculus [16]): Stimulant
CN1C(N)=NCC1c1cccc(Cl)c1 (configuration not stated)							inactive	
COC(=O)NC1=NC(c2cccc(Br)c2)CN1 (configuration not stated)	0.5		~68		300			Mouse behavior activity (Mus musculus [17]): Depressant - weak
COC(=O)NC1=NC(c2cc(Br)ccc2Br)CN1C (configuration not stated)	0.98		45	<0.5	500			Mouse behavior activity (Mus musculus [17]): Depressant - weak
COC(=O)NC1=NC(c2cc(F)ccc2F)CN1 (configuration not stated)	-0.08		49	<0.5	> 300			Mouse behavior activity (Mus musculus [15]): Depressant - weak
CCC(=O)NC1=NC(c2ccccc2)CN1 (configuration not stated)	0.17		75	>20	500			Mouse behavior activity (Mus musculus [17]): Depressant
COC(=O)NC1=NCC(c2cccc(Cl)c2)N1C (configuration not stated)	0.86		31	<0.5	200			Mouse behavior activity (Mus musculus [17]): Depressant - weak
CCOc1ccccc1OCC1CNCCO1 (configuration not stated) [VILOXAZINE]			17		200			Mouse behavior activity (Mus musculus [16]): Stimulant-Depressant
COC(=O)NC1=NC(c2cccc(Cl)c2)CN1 (configuration not stated)	0.4		48		300			Mouse behavior activity (Mus musculus [18]): Depressant - weak
COC(=O)NC1=NC(c2cc(OC)cc(OC)c2)CN1 (configuration not stated)	0.1				300	inactive	inactive	Mouse behavior activity (Mus musculus [15]): Depressant - weak
CCOC(=O)NC1=NCC2c3ccccc3CCN12 (configuration not stated)					200	inactive		Mouse behavior activity (Mus musculus [16]): Stimulant-Depressant
CN1CC(c2c(Cl)cccc2Cl)N=C1N (configuration not stated)							inactive	
COC(=O)NC1=NC(c2ccccc2)CN1Cc1ccccc1 (configuration not stated)	1.25		100		200	inactive		Mouse behavior activity (Mus musculus [15]): Depressant Weak
COC(=O)NC1=NC(c2cccc(OC)c2)CN1 (configuration not stated)	-0.07	Depressant			700	inactive	inactive	Loss of righting reflex (Mus musculus [12]): 197 mg/kg; Loss of righting reflex (Mus musculus [7]): 182 mg/kg
COC(=O)NC1=NC(c2ccc(C(C)C)cc2)CN1 (configuration not stated)	0.99				500	inactive	inactive	Mouse behavior activity (Mus musculus [15]): Depressant - weak
COC(=O)NC1=NCC2c3ccccc3CCN12 (configuration not stated)		Depressant			200			
COC(=O)NC1=NC(c2ccccc2-c2ccccc2)CN1 (configuration not stated)	1.06	Depressant		>20	200			Loss of righting reflex (Mus musculus [7]): 70 mg/kg
CCOc1ccccc1C1CN=C(NC(=O)OC)N1 (configuration not stated)	0.55	Depressant			700	inactive	inactive	Loss of righting reflex (Mus musculus [12]): 125 mg/kg; Loss of righting reflex (Mus musculus [7]): 155 mg/kg
